Most compounds without a hit are left out; they make up all but 4.3% or so of the library.
STAT1 act: activators of IFN-gamma induced STAT1 signaling; NIH 3T3 STAT1-luciferase reporter, luminescence; 100% = IFN-gamma alone, no compound; activation (% of control), % at 5.5 µM; 2.6% of 200,000 active; AID 932;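 active means activation above the screen-wide mean activation plus 3 SD, cut at about 130% in these data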;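 further: raw ratio to IFN-gamma control signal so 100% means no change and 0% no light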
APP 5'UTR act: APP 5'UTR luciferase reporter activation | SH-SY5Y APP 5'UTR luciferase reporter, luminescence; zero percent = DMSO vehicle wells | activation, % at 2 µM | 1% of 190,000 active;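 active means activation above a set limit, based on mean plus 3 SD of controls, cut at about 140% in these data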
FLuc inhib CS: inhibits firefly luciferase, flagging false hits in luciferase inhibition screens; P08659; ATPLite firefly luciferase biochemical luminescence, 10 min; inhibition, % at 10 µM; 1.5% of 200,000 active;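 active means inhibition above about 50% when tested at 10 µM, limit read from the data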
Target sequence (P08659 whole entry, looked up): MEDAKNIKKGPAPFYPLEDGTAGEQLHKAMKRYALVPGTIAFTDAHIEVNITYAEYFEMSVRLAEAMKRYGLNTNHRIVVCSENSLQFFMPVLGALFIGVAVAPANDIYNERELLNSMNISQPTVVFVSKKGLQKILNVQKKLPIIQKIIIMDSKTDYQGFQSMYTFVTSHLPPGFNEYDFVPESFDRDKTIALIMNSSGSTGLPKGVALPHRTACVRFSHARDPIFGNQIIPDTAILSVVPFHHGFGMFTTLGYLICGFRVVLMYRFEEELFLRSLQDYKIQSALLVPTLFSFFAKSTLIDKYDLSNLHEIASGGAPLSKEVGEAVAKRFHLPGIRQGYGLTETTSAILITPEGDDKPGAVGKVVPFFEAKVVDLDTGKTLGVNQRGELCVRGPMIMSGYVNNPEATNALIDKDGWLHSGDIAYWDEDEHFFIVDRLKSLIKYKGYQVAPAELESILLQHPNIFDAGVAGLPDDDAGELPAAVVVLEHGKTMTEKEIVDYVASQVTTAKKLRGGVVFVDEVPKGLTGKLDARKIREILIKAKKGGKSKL
NF-kB neuron act: NF-kB expression increase, human neuronal cells | NF-kB reporter expression; hits give high values | AID 1239 | fold change at 12.5 µM | 1.6% of 190,000 active; in the data active means fold change above about 3.3
SDO1 yeast rescue: restores growth of sdo1-depleted yeast; AID 817; S. cerevisiae sdo1-depleted JHY4D growth rescue, OD600 30 h; hits give high values; pdr5 snq2 efflux-pump mutant strain; z-score at 10 µM; 0.21% of 140,000 active;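 active means z-score above 3 at both the 24 hr and the 30 hr optical density reads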;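 further: z-score against mean and SD of all compound wells on the same plate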
FLuc act counter: affects firefly luciferase, flagging false hits in luciferase stimulation screens. AID 1027. activation factor at 10 µM. 200,000 tested, under 10 active. ATPlite luciferase biochemical, luminescence, 10 min; 0 = ATP-free wells, 1 = DMSO control. P08659;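 active means luciferase activation factor, scaled between plate controls, of at least 2 with compound at 10 µM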
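System: Luciferase/luciferin detection reagent, cell-free biochemical luciferase assay | Medium: PBS buffer for ATP | Dosing: Test compounds dosed from 2 mM stocks in 100% DMSO | Timing: 10 min at ambient temperature | Signal: Luminescence measurement of luciferase light output | Evaluation: Luciferase activation, seen as luminescence increase over controls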
Starred values were filed as active, the others as inactive; . = no result given; [ ] = another dose, or the depositor's remark.

SMILES	STAT1 act	APP 5'UTR act	FLuc inhib CS	NF-kB neuron act	SDO1 yeast rescue	FLuc act counter
CN(/N=C/c1ccncc1)C1=NS(=O)(=O)c2ccccc21	109	-8	-1	1.2	0.89	1
Cc1csc(SC(C)C(=O)NCC2CCCCC2)n1 (stereo unspecified)	90	0	-1	1.5	.	1
COc1ccccc1/C=C/C(=O)N1CCC(c2ccccc2)C1 (stereo unspecified)	134*	52	35	2.4	0.24	0.7
O=C(NCCCCCCNC(=O)c1cccs1)c1cccs1	100	12	-3	1.1	.	1
Cc1cc(C(F)(F)F)n2nc(-c3cnn(C)c3C(F)(F)F)c(Br)c2n1	105	6	49	1.1	.	0.5
O=c1c2ccccc2nc2sc3ccccc3n12	141*	1	33	3.2	-2.7	0.7
COc1ccc(C(=O)Nc2cc3c(oc2=O)CCCC3=O)cc1	138*	10	4	1.2	.	1
c1ccc(-c2nc(-c3cccnc3)n[nH]2)cc1	121	17	13	1.4	0.2	0.9
O=[N+]([O-])c1cccc(-c2n[nH]c(=S)n2Cc2ccccc2)c1	104	-5	-3	0.92	0.43	1
Oc1sc(C=Nc2ccc(F)cc2)c2ccccc12	138*	118	3	2	-1.4	1
CN1CCN(Cc2cc(COCc3ccccc3)c3cccnc3c2O)CC1	107	-72	-1	5.3*	-0.68	1
c1ccc(-c2noc(-c3ccc4ccccc4c3)n2)nc1	18	-49	96*	0.2	-2	0
COc1cccc(C(=O)Nc2nc(C)cs2)c1	148*	164*	42	3.7*	2.2	0.6
c1ccc(-c2noc(-c3cccc4ccccc34)n2)cc1	142*	100	19	6.1*	-1.6	0.8
COc1ccc(-c2nc(C3CCCCC3)no2)cc1OC	134*	71	-2	2	-0.33	1
COc1ccc(C(=O)COC(=O)CCCn2c(=O)oc3ccccc32)cc1	97	16	.	.	.	.
Cc1ccc(C(=O)Nc2ccc3c(c2)OCO3)o1	122	57	40	2.7	0.86	0.6
Cc1ccc(SC(C)C(=O)Nc2c(C)n(C)n(-c3ccccc3)c2=O)cc1 (stereo unspecified)	99	.	0	1	0.3	1
CC1SC(=Nc2ccccc2)N(S(=O)(=O)c2ccccc2)C1=O (stereo unspecified)	101	16	-6	1.3	0.74	1.1
CC(C)(C)c1ccc(-c2nnc(N)s2)cc1	132*	146*	87*	4.9*	.	0.1
O=C(NNC(=S)NC(=O)c1sc2ccccc2c1Cl)c1ccc(Cl)cc1	103	-3	5	1.1	0.42	1
COc1ccccc1C(=O)NNC(=O)c1ccc(NC(=O)C(C)C)cc1	105	4	3	1.1	.	1
Cn1c(=O)[nH]c(=O)c2c1nc(N1CCCCCC1)n2CCSc1nc2ccccc2[nH]1	102	-2	4	1.1	1.4	1
c1ccc(-n2cnc3cc(NCc4ccncc4)ccc32)cc1	122	-3	11	1.3	0.61	0.9
NC(=O)c1ccc(NC(=O)COC(=O)CCC(=O)c2ccc(Cl)cc2)cc1	103	14	-6	1.1	.	1.1
SMILES	STAT1 act	APP 5'UTR act	FLuc inhib CS	NF-kB neuron act	SDO1 yeast rescue	FLuc act counter
Cc1ccc(/C=C2/NC(=O)N(c3ccccc3)C2=O)o1	116	32	7	1.9	-0.02	0.9
Nc1cccc(-c2nc3ccc(N)cc3s2)c1	124	-13	93*	2.6	-0.46	0.1
CCOc1ccc(C2=Nn3c(nnc3-c3ccccc3OC)SC2)cc1	114	-95	-2	2.4	-0.83	1
Cc1cc(=O)[nH]c(N/N=C/c2cccc([N+](=O)[O-])c2)n1	100	-4	0	0.98	0.89	1
Nc1nc2ccccc2n1C(=O)c1ccc(F)cc1	81	188*	91*	3.2	.	0.1
CCOC(=O)Nc1sc2c(c1C#N)CCC(C)C2 (stereo unspecified)	132*	92	2	3.9*	-0.76[14 µM]	1
COc1cc(OC)cc(C(=O)/C=C2\Sc3ccccc3N2C)c1	131*	44	15	1.8	.	0.8
CCOc1ccc(N2C(=O)c3ccccc3C2=O)cc1	117	-3	0	1.4	-0.75	1
Cc1ccc2[nH]c(O)c(N=NC(=O)C3CC3c3ccccc3)c2c1Br (stereo unspecified)	96	-8	-4	1.2	1	1
Cc1cccc(NC(=O)c2ccoc2C)n1	103	16	-1	1.3	0.24	1
Fc1ccccc1N1CCN(c2ncnc3[nH]ncc23)CC1	109	-3	-4	3.5*	-0.53	1
O=C(CS(=O)(=O)c1ccccc1)Nc1ccc(Br)cn1	95	1	1	1.6	1.3	1
N#C/C(=C/c1cccs1)c1nc2ccccc2[nH]1	145*	69	3	1.6	-0.51	1
O=C(N/N=C/c1c[nH]c2ccccc12)c1cc(-c2ccc(-c3ccccc3)cc2)n[nH]1	98	70	50*	0.95	-0.39	0.5
O=C(NCCCc1ccccc1)c1cnc2n(c1=O)CCS2	139*	47	-5	1.9	1.2	1.1
Cc1cc(C(=O)Nc2sc(C)c(-c3ccc(F)cc3)c2C(N)=O)no1	161*	51	40	0.86	0.36	0.6
O=c1[nH]c(SCc2ccccc2)nc2ccsc12	103	-13	18	1.2	.	0.8
O=C(OCc1cnc(Cl)s1)c1cccc(Cl)c1	101	-5	-5	1.3	-0.27	1.1
CN(C(=O)Nc1ccc(Cl)cc1Cl)C1CCCC1	135*	42	16	2	.	0.8
COc1ccc(N=CC2=C(O)CCCC2=O)cc1	136*	-2	7	1.7	0.71	0.9
CN(C)c1ccc(NC(=O)c2cccc(C(=O)Nc3ccc(N(C)C)cc3)n2)cc1	119	46	56*	0.42	-0.58	0.4
Cc1cccc(-n2cc(-c3ccccc3)c3c(N4CCOCC4)ncnc32)c1	64	-12	1	0.38	.	1
CC(C)OP(=O)(OC(C)C)C(C)NC(=O)Cc1ccccc1 (stereo unspecified)	100	23	-8	1.1	.	1.1
Brc1ccc(-c2ncc(-c3ccccc3)cn2)cc1	139*	31	32	5.7*	-0.19	0.7
CCOc1ccc(NC(=O)c2cccnc2Cl)c([N+](=O)[O-])c1	113	-3	-7	1.1	-1.2	1.1
